Test results as given in ChEMBL document CHEMBL5036356, “Spatial Distribution and Stability of Cholinesterase Inhibitory Protoberberine Alkaloids from Papaver setiferum” (J Nat Prod, 2022).

Assays:
Acetylcholinesterase [1] = target: Acetylcholinesterase (Electrophorus electricus, UniProt O42275); experiment: Inhibition of electrical eel AChE using acetylthiocholine chloride as substrate incubated for 5 mins by DTNB reagent based Ellman's method
How it was run: (§1)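 Enzyme stocks (commercial eel AChE, human recombinant AChE or horse serum BChE) at 0.0075 U/mL in 100 mM potassium phosphate, pH 7.4, added to start the reaction. Acetylthiocholine chloride 1 mM and DTNB 0.5 mM final. Compounds were taken from 5 mg/mL methanol stocks and serially diluted in buffer, with methanol blanks. Rate read at 405 nm, 25 °C, for 5 min. IC50 reported as mean ± SEM of at least three repeats.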

Acetylcholinesterase [2] = target: Acetylcholinesterase (Homo sapiens, UniProt P22303); experiment: Inhibition of human recombinant AChE using acetylthiocholine chloride as substrate incubated for 5 mins by DTNB reagent based Ellman's method; how it was run: as §1
Sequence of Acetylcholinesterase (Homo sapiens, UniProt P22303) (P22303 whole entry): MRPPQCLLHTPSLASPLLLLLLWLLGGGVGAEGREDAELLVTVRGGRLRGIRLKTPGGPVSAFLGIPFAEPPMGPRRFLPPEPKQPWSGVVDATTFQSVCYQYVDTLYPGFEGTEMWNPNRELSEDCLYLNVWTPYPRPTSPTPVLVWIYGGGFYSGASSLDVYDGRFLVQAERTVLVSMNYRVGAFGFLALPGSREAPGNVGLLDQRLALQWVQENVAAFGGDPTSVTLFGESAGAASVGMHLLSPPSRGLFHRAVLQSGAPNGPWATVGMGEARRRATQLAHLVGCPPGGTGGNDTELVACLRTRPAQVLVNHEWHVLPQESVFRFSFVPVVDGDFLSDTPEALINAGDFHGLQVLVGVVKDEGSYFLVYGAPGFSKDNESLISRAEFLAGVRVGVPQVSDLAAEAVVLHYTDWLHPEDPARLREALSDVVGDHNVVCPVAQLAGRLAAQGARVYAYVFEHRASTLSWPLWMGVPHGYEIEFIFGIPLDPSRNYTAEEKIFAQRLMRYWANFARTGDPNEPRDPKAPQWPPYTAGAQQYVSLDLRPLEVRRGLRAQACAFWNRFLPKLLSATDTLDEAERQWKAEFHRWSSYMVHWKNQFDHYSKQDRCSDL

Cholinesterase = Cholinesterase (Equus caballus, UniProt P81908); experiment: Inhibition of horse serum BChE incubated for 5 mins by DTNB reagent based Ellman's method
Sequence of Cholinesterase (P81908 whole entry): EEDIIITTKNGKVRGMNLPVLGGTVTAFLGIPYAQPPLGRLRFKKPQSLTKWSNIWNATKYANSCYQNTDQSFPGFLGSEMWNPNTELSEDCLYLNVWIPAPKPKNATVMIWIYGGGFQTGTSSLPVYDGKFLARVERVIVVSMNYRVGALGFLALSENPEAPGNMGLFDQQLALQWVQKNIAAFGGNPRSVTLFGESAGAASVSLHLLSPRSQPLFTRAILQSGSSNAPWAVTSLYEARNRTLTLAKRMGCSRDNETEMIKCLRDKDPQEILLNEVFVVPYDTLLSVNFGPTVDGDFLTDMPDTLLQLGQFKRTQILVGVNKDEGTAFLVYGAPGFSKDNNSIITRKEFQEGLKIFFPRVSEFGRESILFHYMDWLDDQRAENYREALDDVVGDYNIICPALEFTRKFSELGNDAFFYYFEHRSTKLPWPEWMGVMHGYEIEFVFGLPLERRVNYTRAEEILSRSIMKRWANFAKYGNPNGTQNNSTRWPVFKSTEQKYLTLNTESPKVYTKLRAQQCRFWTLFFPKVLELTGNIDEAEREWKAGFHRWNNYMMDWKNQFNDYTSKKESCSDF
How it was run: as §1, with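 “blanks.” for “blanks. Rate read at 405 nm, 25 °C, for 5 min.”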

Sequence of Acetylcholinesterase (Electrophorus electricus, UniProt O42275) (O42275 whole entry): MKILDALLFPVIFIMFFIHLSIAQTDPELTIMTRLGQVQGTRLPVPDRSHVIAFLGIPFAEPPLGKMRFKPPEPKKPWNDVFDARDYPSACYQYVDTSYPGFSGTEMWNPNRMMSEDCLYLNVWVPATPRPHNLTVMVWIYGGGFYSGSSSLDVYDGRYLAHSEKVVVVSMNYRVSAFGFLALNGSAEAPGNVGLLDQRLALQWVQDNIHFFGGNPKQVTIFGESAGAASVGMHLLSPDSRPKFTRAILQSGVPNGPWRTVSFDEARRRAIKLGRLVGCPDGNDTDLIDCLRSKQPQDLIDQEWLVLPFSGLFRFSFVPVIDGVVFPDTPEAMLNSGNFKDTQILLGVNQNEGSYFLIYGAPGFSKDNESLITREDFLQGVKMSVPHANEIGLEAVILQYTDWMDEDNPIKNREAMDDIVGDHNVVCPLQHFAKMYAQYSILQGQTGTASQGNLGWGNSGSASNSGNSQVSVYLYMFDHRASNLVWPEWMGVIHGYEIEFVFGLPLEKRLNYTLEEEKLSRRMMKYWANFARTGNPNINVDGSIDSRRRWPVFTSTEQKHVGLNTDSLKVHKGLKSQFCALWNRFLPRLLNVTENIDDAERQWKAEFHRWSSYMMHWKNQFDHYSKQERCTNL

COc1cc2c3c(c1O)-c1c(cccc1OC)C[C@@H]3[N+](C)(C)CC2
Not Active: IC50 (Acetylcholinesterase [1]) | Ki (Acetylcholinesterase [1]) | IC50 (Acetylcholinesterase [2]) | Ki (Acetylcholinesterase [2])

COc1cc(C[C@H]2c3cc(O)c(OC)cc3CC[N+]2(C)C)ccc1O
Not Active: Ki (Cholinesterase) | IC50 (Acetylcholinesterase [1]) | Ki (Acetylcholinesterase [1]) | IC50 (Acetylcholinesterase [2]) | Ki (Acetylcholinesterase [2])

COC1=C[C@]23CCN(C)[C@H](Cc4ccc(OC)c(O)c42)C3=CC1=O [SALUTARIDINE]
Not Active: Ki (Cholinesterase) | IC50 (Acetylcholinesterase [1]) | Ki (Acetylcholinesterase [1]) | IC50 (Acetylcholinesterase [2]) | Ki (Acetylcholinesterase [2])

O=[N+]([O-])CCc1ccc(O[C@@H]2O[C@H](CO[C@@H]3OC[C@@H](O)[C@H](O)[C@H]3O)[C@@H](O)[C@H](O)[C@H]2O)cc1
Not Active: IC50 (Cholinesterase) | Ki (Cholinesterase) | IC50 (Acetylcholinesterase [1]) | Ki (Acetylcholinesterase [1]) | IC50 (Acetylcholinesterase [2]) | Ki (Acetylcholinesterase [2])

COc1cc2c(cc1O)[C@H](Cc1ccc(OC)c(OC)c1)[N+](C)(C)CC2
Not Active: Ki (Cholinesterase) | IC50 (Acetylcholinesterase [1]) | Ki (Acetylcholinesterase [1]) | IC50 (Acetylcholinesterase [2]) | Ki (Acetylcholinesterase [2])

COc1cc2c3c(c1O)-c1c(cccc1OC)C[C@@H]3N(C)CC2
Not Active: IC50 (Acetylcholinesterase [2]) | Ki (Acetylcholinesterase [2])
